One may read the pIC50 as −log10 of the IC50, conventionally taken in molar units. What is called inhibition is the relative decrease from the control value, in per cent.

Experiment [1] has as its system HeLa. The experiment in a line: Cytotoxicity against human HeLa cells assessed as growth inhibition at 20 uM after 48 hrs by MTT assay. It is filed as functional. The note with it: for inhibition of growth at 20 µM: read-out: GI. The method, boiled down: (§1)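 Single-concentration screen at 20 µM. Cell growth inhibition read by standard MTT assay after 48 h treatment and expressed as inhibition ratio.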

Experiment [2] has as its system HeLa. Briefly: Induction of apoptosis in human HeLa cells assessed as increase in level of cleaved caspase-3 at 20 uM after 12 hrs by immunoblotting. Type of experiment: functional, cell-based. Background: A western blot detects proteins with antibodies after separation by electrophoresis.
The subject of experiment [3] is MDA-MB-231. Briefly: Cytotoxicity against human MDA-MB-231 cells assessed as growth inhibition after 48 hrs by MTT assay. Type of experiment: functional, cell-based. The note with it: for pIC50: MDA-MB-231, 48 h. The method, boiled down:
(§2)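 Dose-response MTT assay, 48 h exposure. Compounds run at multiple concentrations; IC50 taken as the concentration giving 50% growth inhibition. HEK-293T (human embryonic kidney cells transformed with adenovirus 5 DNA and SV40 large T-antigen) served as the normal-cell model.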

Experiment [4] deals with HeLa. The experiment in a line: Induction of apoptosis in human HeLa cells assessed as increase in level of cleaved PARP at 20 uM after 12 hrs by immunoblotting. It is filed as functional, cell-based.
Experiment [5] deals with MDA-MB-231. The experiment in a line: Cytotoxicity against human MDA-MB-231 cells assessed as growth inhibition at 20 uM after 48 hrs by MTT assay. Type of experiment: functional. The note with it: for inhibition of growth at 20 µM: MDA-MB-231, 48 h, read-out: GI. The method, boiled down: as §1
In general terms: Tetrazolium assays rely on reduction of a dye to a coloured formazan, in cell work by metabolically active cells.

In experiment [6] the target is Induced myeloid leukemia cell differentiation protein Mcl-1 (Homo sapiens) (UniProt Q07820). Briefly: Inhibition of mouse/human MCL1 expressed in Escherichia coli BL21 at 50 uM using FAM-labeled Bid-BH3 as tracer by fluorescence polarization assay. Background: In fluorescence polarisation assays a small probe gives low polarisation when free and higher when bound to something large.

The test system of the next experiment is HEK-293T. Briefly: Cytotoxicity against human HEK293T cells assessed as growth inhibition after 48 hrs by MTT assay. It is filed as cell-based. The method, boiled down: as §2
Experiment [7] concerns the target Induced myeloid leukemia cell differentiation protein Mcl-1 (Homo sapiens) (UniProt Q07820). The experiment in a line: Inhibition of mouse/human MCL1 expressed in Escherichia coli BL21 at 1 uM to 50 uM using FAM-labeled Bid-BH3 as tracer by fluorescence polarization assay.
Experiment [8] concerns A549. Briefly: Cytotoxicity against human A549 cells assessed as growth inhibition after 48 hrs by MTT assay. It is filed as functional, cell-based. The note with it: for pIC50: A549, 48 h. The method, boiled down:
as §2

Experiment [9] deals with A549. Briefly: Cytotoxicity against human A549 cells assessed as growth inhibition at 20 uM after 48 hrs by MTT assay. The note with it: for inhibition of growth at 20 µM: A549, 48 h, read-out: GI. Type of experiment: functional. The essentials: as §1
Experiment [10] has as its system HeLa. Briefly: Cytotoxicity against human HeLa cells assessed as growth inhibition after 48 hrs by MTT assay. Type of experiment: functional, cell-based. The method, boiled down:
as §2

Experiment [11] concerns HeLa. Briefly: Induction of apoptosis in human HeLa cells assessed as sub-diploid DNA content at 20 uM after 24 hrs using PI staining by flow cytometry (reference value: 6%). It is filed as functional.
For experiment [12], the system named is HeLa. The experiment in a line: Induction of apoptosis in human HeLa cells at 20 uM after 24 hrs using PI staining by flow cytometry relative to control. Type of experiment: functional.

pIC50: −log10 of the molar value. Activity calls are given as the source filed them. The rule behind the calls is not given here. Bounds are passed on as bounds.

As to `Cc1cc(-c2csc3ncn(CC(=O)N/N=C/c4ccc(Cl)c(F)c4)c(=O)c23)ccc1Cl`, the inhibition of growth at 20 µM in the experiment on HeLa [1] worked out at 52%; in the experiment with MDA-MB-231 [5], 74%; in the experiment on A549 [9], 51%. The result in the experiment with HeLa [2] and in the experiment on HeLa [4] was Active. The “growth inhibition (GI)” value in the experiment on MDA-MB-231 [3], in the experiment on A549 [8] and in the experiment with HeLa [10] was “Dose-dependent effect” each time. In addition, the pIC50 with MDA-MB-231 [3] is 4.80; in the experiment with HEK-293T, below 4.30; in the experiment on A549 [8], 4.77; in the experiment with HeLa [10], 4.82. This compound showed an inhibition in experiment [6] of 40%. The inhibition entry in experiment [7] is “inactive”. For the same compound, the Activity in the experiment with HeLa [11] is 27%.

`O=C(Cn1cnc2scc(-c3ccc4ccccc4c3)c2c1=O)N/N=C/c1ccc(Cl)c([N+](=O)[O-])c1`: the inhibition of growth at 20 µM in the experiment on HeLa [1] came out at 69%; with MDA-MB-231 [5], 55%; with A549 [9], 69%. The outcome with HeLa [2] and in the experiment on HeLa [4] was Active. Further, the “growth inhibition (GI)” value in the experiment with MDA-MB-231 [3], in the experiment on A549 [8] and in the experiment with HeLa [10] was “Dose-dependent effect” each time. Further, the negative-log IC50 (pIC50) in the experiment with MDA-MB-231 [3] was 4.70; in the experiment on HEK-293T, below 4.30; in the experiment on A549 [8] it was 4.89; in the experiment on HeLa [10] it was 4.62. In addition, the inhibition result in [7] was “inactive”. Also, the Activity in the experiment with HeLa [11] turned out to be 20%.

Turning to `O=C(Cn1cnc2scc(-c3ccc4ccccc4c3)c2c1=O)N/N=C/c1ccc(O)c(O)c1`, the “growth inhibition (GI)” value in the experiment with HeLa [1], with MDA-MB-231 [5] and with A549 [9] was “inactive” each time. The same compound gave an inhibition in [6] of 40%. The inhibition entry in experiment [7] was “inactive”.

For `O=C(Cn1cnc2scc(-c3ccc(Cl)cc3)c2c1=O)N/N=C/c1ccc(Cl)c([N+](=O)[O-])c1`, the inhibition of growth at 20 µM came to 74% in the experiment on HeLa [1], 78% with MDA-MB-231 [5] and 58% in the experiment with A549 [9]. The result in the experiment with HeLa [2] and with HeLa [4] was Active. Further, the “growth inhibition (GI)” value with MDA-MB-231 [3], in the experiment with A549 [8] and in the experiment on HeLa [10] was “Dose-dependent effect” each time. Besides, the pIC50 in the experiment with MDA-MB-231 [3] is 4.49; in the experiment on HEK-293T, below 4.30; in the experiment with A549 [8], 4.70; in the experiment with HeLa [10], 4.96. Also, the inhibition entry in experiment [7] is “inactive”. Besides, the Activity with HeLa [11] stood at 22%.

`Cc1csc2ncn(CC(=O)N/N=C/c3ccccc3O)c(=O)c12`: the “growth inhibition (GI)” value with HeLa [1] and with A549 [9] was “inactive” in each case. Besides, the inhibition of growth at 20 µM in the experiment with MDA-MB-231 [5] was determined as 30%. Further, the inhibition in experiment [6] stood at 40%. Further, in experiment [7], the inhibition entry was “inactive”.

`O=C(Cn1cnc2scc(-c3ccccc3)c2c1=O)N/N=C/c1ccc(Cl)c([N+](=O)[O-])c1`: the inhibition of growth at 20 µM in the experiment with HeLa [1] came to 64%; in the experiment with MDA-MB-231 [5], 29%; with A549 [9], 66%. The “growth inhibition (GI)” value in the experiment on MDA-MB-231 [3], with A549 [8] and with HeLa [10] was “Dose-dependent effect” each time. For the same compound, the pIC50 is 4.70 in the experiment with MDA-MB-231 [3], below 4.30 with HEK-293T, 4.80 in the experiment on A549 [8] and 4.96 with HeLa [10]. Also, the Activity in the experiment with HeLa [12] was 8%. Also, the inhibition entry in experiment [7] is “inactive”.

Regarding `O=C(Cn1cnc2sc3c(c2c1=O)CCCCC3)N/N=C/c1ccc(Cl)c([N+](=O)[O-])c1`, the inhibition of growth at 20 µM with HeLa [1] came out at 96%; in the experiment with MDA-MB-231 [5], 66%. Moreover, the pIC50 in the experiment on MDA-MB-231 [3] is 4.64; in the experiment on HEK-293T, below 4.30; with A549 [8] it was below 4.30; with HeLa [10] it was 5.22. Moreover, the Activity in the experiment with HeLa [12] came out at 6%. The inhibition entry in experiment [7] is “inactive”. The “growth inhibition (GI)” value in the experiment on A549 [9] is “inactive”.

The values are drawn from ChEMBL document CHEMBL1909506, “Synthesis and anti-tumor activities of N'-benzylidene-2-(4-oxothieno[2,3-d]pyrimidin-3(4H)-yl)acetohydrazone derivatives” (Bioorg Med Chem Lett, 2011).
